In brackets after ≈: the same amount, converted by molar mass. Activity calls are given as the source filed them. The calls are words filed in the database; no cut-off is given here.
Tests used:
[1] = Permeability of the compound in PBS at pH 7.4 incubated for 2 hrs under shaking condition by PAMPA; assay type: ADME; details: pH 7.4, 2 h
mTORC2 = mTORC2 (Homo sapiens, UniProt P42345); experiment: Inhibition of mTORC2 in human A2058 cells assessed as reduction in PKB phosphorylation at S473 residue incubated for 1 hr by Western blot analysis; assay type: cell-based
mTORC1 = mTORC1 (Homo sapiens, UniProt P42345); experiment: Inhibition of mTORC1 in human A2058 cells assessed as reduction in ribosomal protein S6 phosphorylation at Ser235/236 residues incubated for 1 hr by Western blot analysis; assay type: cell-based
[2] = biological target: T1, Serine/threonine-protein kinase mTOR (Homo sapiens, UniProt P42345); experiment: Displacement of alexa fluor 647-labeled kinase tracer 314 from recombinant human N-terminal GST-fused mTOR (1360 to 2549 residues) expressed in baculovirus expression system by TR-FRET assay
[3] = Thermodynamic solubility of the compound in buffer at pH 1.2 to 6.8 incubated for 24 hrs under agitation condition by shake flask method; assay type: physicochemical; details: read-out: Therm_solubility
[4] = Thermodynamic solubility of the compound in buffer at pH 1.2 incubated for 24 hrs under agitation condition by shake flask method; assay type: physicochemical; details: read-out: Therm_solubility
Cytochrome P450 1A2 = biological target: T2, Cytochrome P450 1A2 (Homo sapiens, UniProt P05177); experiment: Inhibition of CYP1A2 (unknown origin) by fluorescence assay; assay type: ADME
T2 sequence (P05177 whole entry): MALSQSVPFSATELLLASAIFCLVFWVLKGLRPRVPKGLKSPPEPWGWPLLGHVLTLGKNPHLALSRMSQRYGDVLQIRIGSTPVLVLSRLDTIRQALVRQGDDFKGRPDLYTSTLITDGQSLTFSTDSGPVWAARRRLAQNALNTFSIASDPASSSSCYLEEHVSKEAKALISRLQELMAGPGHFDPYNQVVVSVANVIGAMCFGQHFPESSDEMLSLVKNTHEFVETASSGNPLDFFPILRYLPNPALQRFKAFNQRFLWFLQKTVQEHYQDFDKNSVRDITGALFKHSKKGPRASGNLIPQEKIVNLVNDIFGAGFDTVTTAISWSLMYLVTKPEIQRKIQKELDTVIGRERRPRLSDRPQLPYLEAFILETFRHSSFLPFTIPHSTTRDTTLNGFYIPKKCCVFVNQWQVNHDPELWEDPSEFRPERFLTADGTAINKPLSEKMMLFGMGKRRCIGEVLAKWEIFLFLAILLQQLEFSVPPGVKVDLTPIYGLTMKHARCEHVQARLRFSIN

Cytochrome P450 2C19 = Cytochrome P450 2C19 (Homo sapiens, UniProt P33261); experiment: Inhibition of CYP2C19 (unknown origin) by fluorescence assay; assay type: ADME
Cytochrome P450 2C19, sequence (P33261 whole entry): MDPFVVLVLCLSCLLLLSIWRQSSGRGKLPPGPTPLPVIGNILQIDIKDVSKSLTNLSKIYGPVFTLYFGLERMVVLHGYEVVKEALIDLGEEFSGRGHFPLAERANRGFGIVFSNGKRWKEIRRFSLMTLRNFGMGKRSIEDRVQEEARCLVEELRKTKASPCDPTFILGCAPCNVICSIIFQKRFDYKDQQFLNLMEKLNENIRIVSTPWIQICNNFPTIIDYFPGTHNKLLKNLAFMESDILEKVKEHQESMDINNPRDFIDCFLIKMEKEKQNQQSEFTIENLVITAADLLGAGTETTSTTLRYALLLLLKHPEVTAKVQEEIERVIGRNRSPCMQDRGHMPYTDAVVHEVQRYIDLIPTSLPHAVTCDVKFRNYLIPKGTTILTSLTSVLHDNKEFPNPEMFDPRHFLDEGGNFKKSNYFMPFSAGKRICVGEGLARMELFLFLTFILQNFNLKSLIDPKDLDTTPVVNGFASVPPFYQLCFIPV

Cytochrome P450 2D6 = Cytochrome P450 2D6 (Homo sapiens, UniProt P10635); experiment: Inhibition of CYP2D6 (unknown origin) by fluorescence assay; assay type: ADME
Cytochrome P450 2D6, sequence (P10635 whole entry): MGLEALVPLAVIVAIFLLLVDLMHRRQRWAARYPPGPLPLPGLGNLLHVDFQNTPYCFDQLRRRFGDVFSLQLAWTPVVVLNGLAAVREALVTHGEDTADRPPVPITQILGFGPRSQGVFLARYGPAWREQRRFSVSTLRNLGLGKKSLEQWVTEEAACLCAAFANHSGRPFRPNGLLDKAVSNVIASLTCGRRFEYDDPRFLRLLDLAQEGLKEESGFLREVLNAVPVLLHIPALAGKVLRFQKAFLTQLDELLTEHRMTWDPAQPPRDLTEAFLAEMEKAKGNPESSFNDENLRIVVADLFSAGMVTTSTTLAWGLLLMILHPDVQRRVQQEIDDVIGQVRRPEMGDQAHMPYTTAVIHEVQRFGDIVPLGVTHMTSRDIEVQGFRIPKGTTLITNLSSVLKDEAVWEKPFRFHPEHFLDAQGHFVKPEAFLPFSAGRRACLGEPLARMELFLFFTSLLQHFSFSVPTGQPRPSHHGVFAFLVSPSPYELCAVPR

Cytochrome P450 3A4 = Cytochrome P450 3A4 (Homo sapiens, UniProt P08684); experiment: Inhibition of CYP3A4 (unknown origin) by fluorescence assay; assay type: ADME
Cytochrome P450 3A4, sequence (P08684 whole entry): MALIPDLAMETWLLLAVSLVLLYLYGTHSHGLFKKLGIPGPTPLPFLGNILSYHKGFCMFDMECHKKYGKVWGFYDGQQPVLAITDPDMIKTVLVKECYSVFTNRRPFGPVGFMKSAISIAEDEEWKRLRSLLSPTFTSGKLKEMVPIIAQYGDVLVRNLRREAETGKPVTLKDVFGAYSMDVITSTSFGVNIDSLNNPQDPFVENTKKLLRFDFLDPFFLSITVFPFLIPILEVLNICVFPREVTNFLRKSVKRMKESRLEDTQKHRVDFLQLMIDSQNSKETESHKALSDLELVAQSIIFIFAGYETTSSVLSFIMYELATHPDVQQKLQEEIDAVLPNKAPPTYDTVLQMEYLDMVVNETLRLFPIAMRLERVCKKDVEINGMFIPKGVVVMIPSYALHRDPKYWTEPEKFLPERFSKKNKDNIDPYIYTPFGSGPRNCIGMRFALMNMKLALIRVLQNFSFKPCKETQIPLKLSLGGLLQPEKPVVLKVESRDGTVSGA

[5] = Clearance in rat cryopreserved hepatocytes assessed per 10^6 cells at 2.5 uM measured up to 90 mins by LC-MS/MS analysis; assay type: ADME, cell-based, Hepatocyte; details: 1.5 h
Outline: (§1)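 Cultured rat, mouse, dog and human hepatocytes were incubated with compound. Clearance and half-life were measured. Each experiment was run with n = 3.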

[6] = Clearance in mouse cryopreserved hepatocytes assessed per 10^6 cells at 2.5 uM measured up to 90 mins by LC-MS/MS analysis; assay type: ADME, cell-based, Hepatocyte; details: 1.5 h; outline: as §1
[7] = Clearance in dog cryopreserved hepatocytes assessed per 10^6 cells at 2.5 uM measured up to 90 mins by LC-MS/MS analysis; assay type: ADME, cell-based, Canis lupus familiaris, Hepatocyte; details: 1.5 h; outline: as §1
[8] = Clearance in human cryopreserved hepatocytes assessed per 10^6 cells at 2.5 uM measured up to 90 mins by LC-MS/MS analysis; assay type: ADME, cell-based, Hepatocyte; details: 1.5 h; outline: as §1
[9] = Half life in rat cryopreserved hepatocytes at 2.5 uM measured up to 90 mins by LC-MS/MS analysis; assay type: ADME, cell-based, Hepatocyte; details: 1.5 h; outline: as §1
[10] = Half life in mouse cryopreserved hepatocytes at 2.5 uM measured up to 90 mins by LC-MS/MS analysis; assay type: ADME, cell-based, Hepatocyte; details: 1.5 h; outline: as §1
[11] = Half life in dog cryopreserved hepatocytes at 2.5 uM measured up to 90 mins by LC-MS/MS analysis; assay type: ADME, cell-based, Canis lupus familiaris, Hepatocyte; details: 1.5 h; outline: as §1
[12] = Half life in human cryopreserved hepatocytes at 2.5 uM measured up to 90 mins by LC-MS/MS analysis; assay type: ADME, cell-based, Hepatocyte; details: 1.5 h; outline: as §1
[13] = Cmax in C57BL/6J mouse plasma at 10 mg/kg, po after 1 hr by UHPLC-MS analysis; assay type: ADME, organism-based; design: route oral, dose 10 mg/kg, time 1 hrs; details: in vivo
Outline: (§2)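 Male C57BL/6J mice, single oral dose 10 mg/kg. Compound extracted from plasma, brain and thigh muscle at set time points over 8 h and quantified by LC–MS. n = 3, mean per time point.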

[14] = Tmax in C57BL/6J mouse plasma at 10 mg/kg, po by UHPLC-MS analysis; assay type: ADME, organism-based; outline: as §2
[15] = Half life in C57BL/6J mouse plasma at 10 mg/kg, po by UHPLC-MS analysis; assay type: ADME, organism-based; outline: as §2
[16] = AUC (0 to 8 hrs) in C57BL/6J mouse plasma at 10 mg/kg, po by UHPLC-MS analysis; assay type: ADME, organism-based; design: time < 8 hr, route oral, dose 10 mg/kg; details: in vivo; outline: as §2
[17] = Clearance in C57BL/6J mouse plasma at 10 mg/kg, po by UHPLC-MS analysis; assay type: ADME, organism-based
Outline: (§3)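 Male C57BL/6J mice given a single oral 10 mg/kg dose. Plasma, brain and thigh muscle sampled at set times up to 8 h. Compound extracted from each tissue and quantified by LC–MS. n = 3, mean per time point.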

[18] = Cmax in C57BL/6J mouse brain at 10 mg/kg, po after 30 mins by UHPLC-MS analysis; assay type: ADME, organism-based; design: route oral, dose 10 mg/kg, time 30 min; outline: as §2
[19] = Tmax in C57BL/6J mouse brain at 10 mg/kg, po by UHPLC-MS analysis; assay type: ADME, organism-based; outline: as §2
[20] = Half life in C57BL/6J mouse brain at 10 mg/kg, po by UHPLC-MS analysis; assay type: ADME, organism-based; outline: as §2
[21] = AUC (0 to 8 hrs) in C57BL/6J mouse brain at 10 mg/kg, po by UHPLC-MS analysis; assay type: ADME, organism-based; design: time < 8 hr, route oral, dose 10 mg/kg; details: in vivo; outline: as §2
[22] = Cmax in C57BL/6J mouse thigh muscle at 10 mg/kg, po after 30 mins by UHPLC-MS analysis; assay type: ADME, organism-based; design: route oral, time 30 min, dose 10 mg/kg; outline: as §2
[23] = Tmax in C57BL/6J mouse thigh muscle at 10 mg/kg, po by UHPLC-MS analysis; assay type: ADME, organism-based; outline: as §2
[24] = Half life in C57BL/6J mouse thigh muscle at 10 mg/kg, po by UHPLC-MS analysis; assay type: ADME, organism-based; outline: as §2
[25] = AUC (0 to 8 hrs) in C57BL/6J mouse thigh muscle at 10 mg/kg, po by UHPLC-MS analysis; assay type: ADME, organism-based; design: time < 8 hr, route oral, dose 10 mg/kg; details: in vivo; outline: as §2
[26] = biological target: T1, Serine/threonine-protein kinase mTOR; experiment: Displacement of alexa fluor 647-labeled kinase tracer 314 from recombinant human N-terminal GST-fused mTOR (1360 to 2549 residues) expressed in baculovirus expression system by TR-FRET assay relative to parent compound
[27] = Ratio of drug level in brain to plasma in C57BL/6J mouse at 10 mg/kg, po by UHPLC-MS analysis; assay type: ADME, organism-based; details: brain and plasma, read-out: BPR; outline: as §3
Mus musculus [28] = experiment: Increase in glucose level in C57BL/6J mouse plasma at 10 mg/kg, po measured after 2 hrs by UV/Vis spectrometry analysis; assay type: functional, organism-based
Outline: (§4)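 Male C57BL/6J mice given a single oral 10 mg/kg dose. Plasma glucose and insulin levels followed over time after dosing. Mean ± SEM.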

Mus musculus [29] = experiment: Increase in insulin level in C57BL/6J mouse plasma at 10 mg/kg, po measured after 2 hrs by UV/Vis spectrometry analysis; assay type: functional, organism-based; outline: as §4
OVCAR-3 [30] = experiment: Antitumor activity against human OVCAR-3 cells xenografted in BALB/c nude mouse assessed as tumor growth inhibition at 6.3 mg/kg, po qd administered for 28 days starting from day 17 post inoculation and measured on day 45; assay type: functional, organism-based; details: time 28.0 day
Outline: (§5)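 BALB/c nude mice inoculated subcutaneously with 5 × 10^6 OVCAR-3 cells on day 0. From day 17, dosed orally once daily for 28 days; controls received vehicle QD. Tumor size tracked over time, tumor weight taken at day 45, body weight recorded at set time points. n = 8, mean ± SEM; two-way ANOVA with Bonferroni or Dunnett's correction.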

[31] = Toxicity in BALB/c nude mouse xenografted with human OVCAR3 cells assessed as effect on body weight at 6.3 mg/kg, po qd administered for 28 days starting from day 17 post inoculation; assay type: organism-based; details: in vivo, 672 h, time 28 day; outline: as §5
[32] = Toxicity in BALB/c nude mouse xenografted with human OVCAR3 cells assessed as maximum tolerated dose; details: in vivo
[33] = Toxicity in po dosed Wistar female rat assessed as NOAEL administered via gavage for 14 consecutive days; assay type: organism-based; details: in vivo, time 14 day
Outline: (§6)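 14-day pilot toxicokinetic study in Wistar rats (males and females assessed separately) and beagle dogs. NOAEL was set in mg/kg/day.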

[34] = Toxicity in po dosed Wistar male rat assessed as NOAEL administered via gavage for 14 consecutive days; assay type: organism-based; details: in vivo, time 14 day; outline: as §6
[35] = Toxicity in po dosed Beagle dog assessed as NOAEL administered via gavage for 14 consecutive days; assay type: organism-based, Canis lupus familiaris; details: in vivo, time 14 day; outline: as §6
OVCAR-3 [36] = experiment: Antitumor activity against human OVCAR-3 cells xenografted in BALB/c nude mouse assessed as effect on tumor size at 6.3 mg/kg, po qd administered for 28 days starting from day 17 post inoculation and measured on day 45 (reference value: 1031 mm3); details: time 28 day
[37] = biological target: Phosphatidylinositol 4,5-bisphosphate 3-kinase catalytic subunit alpha isoform (Homo sapiens, UniProt P42336); experiment: Displacement of alexa fluor 647-labeled kinase tracer 314 from recombinant N-terminal His6-tagged p110alpha (unknown origin) by TR-FRET assay
Phosphatidylinositol 4,5-bisphosphate 3-kinase catalytic subunit alpha isoform, sequence (P42336 whole entry, canonical isoform): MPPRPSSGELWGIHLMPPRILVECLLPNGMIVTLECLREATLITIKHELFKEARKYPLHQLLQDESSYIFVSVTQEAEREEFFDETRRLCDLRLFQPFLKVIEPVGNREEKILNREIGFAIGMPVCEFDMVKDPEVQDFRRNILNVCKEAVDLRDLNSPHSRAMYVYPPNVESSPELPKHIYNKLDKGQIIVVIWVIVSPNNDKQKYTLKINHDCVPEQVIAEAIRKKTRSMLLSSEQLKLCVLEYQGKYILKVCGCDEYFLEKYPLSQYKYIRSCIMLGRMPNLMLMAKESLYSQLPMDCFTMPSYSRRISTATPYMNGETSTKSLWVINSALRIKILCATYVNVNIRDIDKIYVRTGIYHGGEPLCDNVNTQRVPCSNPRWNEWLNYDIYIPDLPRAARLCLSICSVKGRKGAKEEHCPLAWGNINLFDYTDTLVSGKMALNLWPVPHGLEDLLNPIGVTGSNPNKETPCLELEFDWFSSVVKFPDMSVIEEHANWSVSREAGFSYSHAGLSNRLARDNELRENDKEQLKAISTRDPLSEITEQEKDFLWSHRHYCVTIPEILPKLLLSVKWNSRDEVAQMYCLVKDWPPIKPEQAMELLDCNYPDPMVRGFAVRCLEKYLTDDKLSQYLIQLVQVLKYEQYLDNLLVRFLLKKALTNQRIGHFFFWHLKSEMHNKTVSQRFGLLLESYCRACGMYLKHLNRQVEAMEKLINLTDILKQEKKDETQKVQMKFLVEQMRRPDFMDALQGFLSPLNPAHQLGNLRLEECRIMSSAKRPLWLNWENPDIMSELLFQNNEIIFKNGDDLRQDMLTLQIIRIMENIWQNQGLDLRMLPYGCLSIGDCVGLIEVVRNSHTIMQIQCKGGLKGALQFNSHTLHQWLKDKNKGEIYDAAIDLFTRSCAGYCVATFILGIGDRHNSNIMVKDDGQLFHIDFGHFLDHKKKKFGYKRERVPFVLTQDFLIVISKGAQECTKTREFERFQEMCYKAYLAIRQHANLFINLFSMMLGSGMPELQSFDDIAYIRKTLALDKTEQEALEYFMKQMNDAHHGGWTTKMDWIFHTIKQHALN

With `Nc1ncc(-c2nc(N3CCOCC3)nc(N3CCOCC3)n2)c(C(F)F)n1` the permeability [1] was 8.196 ×10⁻⁶ cm/s, the IC50 (mTORC2) was 17 nM and the IC50 (mTORC1) was 61 nM. For the same compound, the Ki [2] was 33 nM, the solubility thermodynamic at 24 h [3] was over 1 µg/mL and the solubility thermodynamic at 24 h [4] was 13.6 µg/mL (≈ 34.5 µM). The IC50 (Cytochrome P450 1A2) was over 100000 nM, the IC50 (Cytochrome P450 2C19) was over 100000 nM and the IC50 (Cytochrome P450 2D6) was over 100000 nM. For the same compound, the IC50 (Cytochrome P450 3A4) was over 100000 nM, the CLH [5] was 1.5 µL/min and the CLH [6] was 7 µL/min. For the same compound, the CLH [7] was 6.7 µL/min, the CLH [8] was 4 µL/min and the t1/2 [9] was 8.67 h. The t1/2 [10] was 3.208 h, the t1/2 [11] was 3.528 h and the t1/2 [12] was 5.775 h. For the same compound, the Cmax [13] was 3282 ng/mL, the Tmax [14] was 1 h and the half-life [15] was 1.7 h. It also gave an AUC [16] of 10315 ng·h/mL, a CL/F [17] of 15.6 mL/min/kg and a Cmax [18] of 1020 ng/mL. For the same compound, the Tmax [19] was 0.5 h, the half-life [20] was 1.6 h and the AUC [21] was 2757 ng·h/mL. It also gave a Cmax [22] of 1810 ng/mL, a Tmax [23] of 0.5 h and a half-life [24] of 1.6 h. The AUC [25] was 4526 ng·h/mL, the Ratio Ki [26] was 2 and the Kp [27] was 0.3. For the same compound, the Activity (Mus musculus [28]) was “Active”, the Activity (Mus musculus [29]) was “Active” and the “growth inhibition (GI)” value (OVCAR-3 [30]) was “Active”. The Activity [31] was “Non-Toxic”, the MTD [32] was 6.3 mg/kg and the NOAEL at 336 h [33] was 2.4 mg/kg. For the same compound, the NOAEL at 336 h [34] was 3.6 mg/kg, the NOAEL at 336 h [35] was 10 mg/kg and the Activity (OVCAR-3 [36]) was 397 mm3.
In the case of `Nc1ncc(-c2nc(N3CCOCC3)nc(N3[C@@H]4CC[C@H]3COC4)n2)c(C(F)F)n1`, the IC50 (mTORC2) is reported as 73 nM, the IC50 (mTORC1) is reported as 91 nM and the Ki [37] is reported as 3.4 nM. The Ki [2] was 14 nM.
Compound `C[C@@H]1COCCN1c1nc(-c2cnc(N)nc2C(F)F)nc(N2CCOCC2)n1` has an IC50 (mTORC2) of 64 nM, an IC50 (mTORC1) of 116 nM and a Ki [37] of 2.7 nM. It also gave a Ki [2] of 21 nM.
In the case of `Nc1ncc(-c2nc(N3CCOCC3)nc(N3C[C@H]4CC[C@@H](C3)O4)n2)c(C(F)F)n1`, the IC50 (mTORC2) is reported as 84 nM, the IC50 (mTORC1) is reported as 139 nM and the Ki [37] is reported as 4.4 nM. The Ki [2] was 29 nM.
